Compound activity from PubChem.
Compounds with a hit are over-represented: about 3.1% of the library has one in this group of screens.
KCNQ1 act – potentiators or activators of KCNQ1 channel, primary screen, cell-based, thallium flux, high-throughput. Potassium voltage-gated channel subfamily KQT member 1 (Homo sapiens), P51787. B-score at 10 µM. actives 0.35% (n = 310,000). CHO-K1 KCNQ1, thallium flux FluxOR fluorescence; active compounds read high;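 active means fluorescence ratio B-score, a plate-corrected score, at least three library SD, with initial intensity B-score within 5 SD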
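Assay system: stable KCNQ1 CHO-K1 line; medium: assay buffer, equal DMSO in all wells; timing: 90 min dye loading and 20 min compound exposure, both at room temperature; technique: kinetic FluxOR thallium fluorescence, 10-s 1-Hz baseline, 110-s post-stimulus read; read-out basis: B score of baseline-normalized fluorescence ratio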
hERG protect – hERG rescue from dofetilide block, primary screen, cell-based, CHO-hERG, FluxOR thallium flux, dofetilide IC70; Voltage-gated inwardly rectifying potassium channel KCNH2 (Homo sapiens), Q12809; dofetilide IC70 present; activation (rescue from dofetilide block), less the hit threshold, % at 10 µM; actives 0.51% (n = 310,000);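 active means activation above the mean of controls blocked by dofetilide plus 5 SD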;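 further: thallium influx through hERG after potassium depolarization seen as dye fluorescence rise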
KCNK9 block – KCNK9 potassium channel inhibitors, primary screen, HEK293 cells, thallium flux. Potassium channel subfamily K member 9 (Homo sapiens), Q9NPC2. FluxOR thallium flux fluorescence; active compounds read low. actives 1.2% (n = 310,000). B-score at 10 µM. AID 488922, 2010;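 active means ratio B-score over 3 SD below the library mean, with starting fluorescence within 5 SD of its mean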;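 further: negative B-score means less thallium flux so channel inhibition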
KCNK3 block – human KCNK3 channel inhibitors, primary screen, CHO cells, FluxOR thallium flux, B-score; AID 602410, 2012; actives 0.84% (n = 340,000); B-score at 10 µM; FluxOR fluorescence; active compounds read low;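 active means B-score under library mean minus 4 SD, starting fluorescence ratio at most library mean plus 5 SD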;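 further: more negative B-score means stronger inhibition of thallium flux through KCNK3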
Target sequence (O14649 whole entry, looked up): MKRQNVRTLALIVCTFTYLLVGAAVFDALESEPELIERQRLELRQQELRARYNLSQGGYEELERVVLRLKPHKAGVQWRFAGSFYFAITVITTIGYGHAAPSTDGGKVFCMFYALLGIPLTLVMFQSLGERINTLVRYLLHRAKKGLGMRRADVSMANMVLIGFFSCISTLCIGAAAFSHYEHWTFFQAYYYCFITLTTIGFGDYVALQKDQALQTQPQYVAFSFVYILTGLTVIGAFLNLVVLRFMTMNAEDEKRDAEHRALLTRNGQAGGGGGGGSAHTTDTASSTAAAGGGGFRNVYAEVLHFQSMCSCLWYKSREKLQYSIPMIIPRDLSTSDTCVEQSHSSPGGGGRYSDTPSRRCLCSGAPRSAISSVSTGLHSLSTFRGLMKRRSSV
KCNQ1 inh – inhibitors of human KCNQ1 channel, primary screen, cell-based, thallium flux, high-throughput. CHO-K1 KCNQ1, FluxOR thallium flux fluorescence; active compounds read high. actives 1.3% (n = 310,000). B-score at 10 µM. AID 2642, 2010;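 active means compounds whose thallium flux B-score, printed positive for inhibition, exceeds three library SD while starting fluorescence stays within three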;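 further: channel opened by potassium depolarization with thallium stimulus after 20 min compound exposure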
KCNQ1 block val – KCNQ1 potassium channel inhibitors, confirmation, cell-based, Tl flux, duplicate; actives 93% (n = 1,600); shares compounds with KCNQ1 inh; KCNQ1 cell line, FluxOR thallium flux fluorescence; inhibition, % at 10 µM;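 active means primary screen active, with duplicate mean exceeding buffer control mean plus 3 SD of buffer wells, cut at about 28% in these data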;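 further: 0% = buffer control ratio and 100% = XE991 inhibitor control ratio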
CHO Tl flux – thallium flux effects in parental CHO cells, counter-screen for KCNQ1 inhibitor project, cell-based, Tl flux | fluorescence ratio (Tl flux) at 10 µM | actives 21% (n = 1,600) | shares compounds with KCNQ1 inh | parental CHO-K1, FluxOR thallium flux fluorescence ratio; active compounds read low; zero means no signal rise above baseline | AID 588366, 2011;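 active means mean of duplicate thallium-flux fluorescence ratios in parental host cells more than 5 SD below the buffer control mean, cut at about 0.38 in these data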;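 further: ratio is peak minus minimum fluorescence divided by baseline fluorescence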
KCNQ1 ephys val – KCNQ1 channel inhibitors, confirmation, orthogonal assay, cell-based, automated electrophysiology; shares compounds with KCNQ1 inh; KCNQ1-CHO cells, automated patch clamp current; calls only at 10 µM; actives 20% (n = 490);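 active means KCNQ1 current drop exceeding 3 SD of negative control wells, seen in both duplicate runs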;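 further: steady state current during a 2 s step from -80 to +40 mV; negative values mean current inhibition and positive values mean potentiation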
KCNQ2 spec – KCNQ2 channel inhibition, selectivity assay for KCNQ1 inhibitor project, cell-based; KCNQ2 cells, FluxOR thallium flux fluorescence; inhibition, % at 10 µM; actives 71% (n = 1,600); AID 651746, 2012; shares compounds with KCNQ1 inh;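 active means mean percent inhibition of the KCNQ2 thallium signal more than 5 SD above the buffer-only control wells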;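 further: KCNQ2 expressed in CHO cells; 0% = buffer control wells and 100% = XE-991 inhibitor control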
KCNQ1 KCNE1 spec – KCNQ1/KCNE1 channel inhibition, selectivity assay for KCNQ1 inhibitor project, CHO-K1 cells, thallium flux, FluxOR; shares compounds with KCNQ1 inh; FluxOR thallium flux fluorescence; inhibition, % at 10 µM; actives 77% (n = 1,600); AID 652147, 2013;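 active means mean percent inhibition of duplicate wells above the buffer-only control mean plus 3 SD of those controls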;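 further: 0% = buffer only wells and 100% = XE-991 inhibitor control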
KCNK9 inh conf – KCNK9 potassium channel inhibitors, confirmation, HEK293 cells, thallium flux, duplicate | shares compounds with KCNK9 block | FluxOR thallium flux fluorescence | inhibition, % at 10 µM | actives 43% (n = 4,900) | AID 492992, 2010;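 active means thallium signal inhibited by more than 5 SD of the compound-free buffer control wells, on both duplicate plates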;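 further: 0% = assay buffer control wells without compound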
Kir21 sel – mouse Kir2.1 channel inhibition, confirmation, selectivity assay for KCNK9 modulator project, cell-based, HEK293, thallium flux; inhibition, % at 10 µM; shares compounds with KCNK9 block; Kir2.1 cells, FluxOR thallium flux fluorescence; actives 4% (n = 4,900);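 active means thallium signal drop more than 5 SD beyond the mean of the no-compound control wells, seen in both duplicate plates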;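 further: signal is fluorescence rise after thallium addition divided by baseline fluorescence; plate controls were assay buffer only for no effect and full block by chlorpromazine control for full effect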
HEK293 Tl ctr – thallium flux in non-induced HEK293 cells, confirmation, counter-screen for KCNK9 inhibitor project, cell-based, second counter screen, non-induced KCNK9-HEK293; shares compounds with KCNK9 block; FluxOR thallium flux; inhibition, % at 10 µM; actives 40% (n = 4,900); AID 492997, 2010;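 active means thallium signal drop beyond 5 SD of the untreated control mean, on both duplicate plates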;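 further: plate controls were buffer only IC0 wells for no effect and SID17386958 at its maximal inhibitory level for full effect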
* marks the source's active call; other numbers are inactive results; i = inactive; . = no result given; + = active, no number.

SMILES	KCNQ1 act	hERG protect	KCNK9 block	KCNK3 block	KCNQ1 inh	KCNQ1 block val	CHO Tl flux	KCNQ2 spec	KCNQ1 KCNE1 spec	KCNK9 inh conf	Kir21 sel	HEK293 Tl ctr	others
COc1ccc(CCN2C(=O)N[C@@H](CCC(=O)O)C2=O)cc1	i	-2.0	i	i	i	.	.	.	.	.	.	.
N#C/C(=C\c1coc2ccc(O)cc2c1=O)C(=O)Nc1nc2ccccc2s1	i	-25.0	i	i	26*	+	0.131*	i	i	.	.	.
CC(C)c1cc(C(=O)N2CCCC(C(=O)c3ccc4ccccc4c3)C2)on1 (configuration not stated)	i	-18.4	i	i	6*	0.0	0.496	90.7%*	35.0%*	i	i	i
Cc1ccc(CNC(=O)CCSCc2ccccc2C)cc1	i	-0.9	i	i	i	.	.	.	.	.	.	.
CCC(C)c1ccccc1NC(=O)C(C)OC(=O)c1ccco1 (configuration not stated)	i	-10.9	i	i	i	.	.	.	.	.	.	.
Cc1nc2ccc(NS(=O)(=O)c3ccc4c(c3)OCCO4)cc2s1	i	-8.4	i	i	10*	98.5*	0.494	69.0%*	90.0%*	.	.	.	KCNQ1 ephys val=i
CC(OC(=O)C1CCCCC1)C(=O)Nc1ccc(S(N)(=O)=O)cc1 (configuration not stated)	.	.	.	i	.	.	.	.	.	.	.	.
CC(=O)n1c2c(c3ccccc31)OC(N)=C(C#N)C2c1ccc(C(C)C)cc1 (configuration not stated)	i	-9.4	-9.22*	i	8*	114.5*	0.381	101.3%*	154.5%*	33.0%*	i	37.5%*	KCNQ1 ephys val=i
CCCCN1C[C@H](COC(=O)CCC)Oc2cccc(F)c2S1(=O)=O	.	.	.	i	.	.	.	.	.	.	.	.
O=C(Cc1ccccc1)c1c[nH]c(C(=O)NCCCn2ccnc2)c1	i	2.0	i	.	i	.	.	.	.	.	.	.
Cc1nc(NS(=O)(=O)c2ccc(Cl)s2)c2c3c(sc2n1)CCCC3	i	-18.2	i	i	7*	79.0*	0.471	i	66.0%*	i	i	i
Cc1ccc(C)c(N2CCN(C(=O)C(Cc3ccccc3)n3cccc3)CC2)c1 (configuration not stated)	i	-13.0	-12.5*	i	14*	115.5*	0.36*	103.0%*	165.5%*	57.5%*	i	40.0%*
COc1ccc(C(=O)c2coc3ccc(O)c(CN4CCCCC4)c23)cc1	i	-10.5	i	i	i	.	.	.	.	i	i	i
Cc1ccc(N2CCN(C(=O)c3cc(COc4c(C)cccc4C)on3)CC2)c(C)c1	i	-19.8	i	i	7*	85.5*	0.392	113.0%*	108.0%*	i	i	i
Cc1ccc(CNC(=O)C2CSC3(C)CCC(=O)N23)cc1 (configuration not stated)	.	.	.	i	.	.	.	.	.	.	.	.
Cc1ccc(OS(=O)(=O)c2c(C)nn(C)c2Cl)c(C)c1	i	-11.6	i	i	i	.	.	.	.	.	.	.
O=C(CCc1ccc(O)cc1)NNC(=S)NCCc1ccccc1	i	-7.3	i	i	i	.	.	.	.	.	.	.
CC1Cc2ccccc2N1C(=O)CSc1ncccn1 (configuration not stated)	i	-13.0	i	i	i	.	.	.	.	.	.	.
COC(=O)c1ccccc1NC(=O)CN1CCN(c2ccccn2)CC1	i	-2.6	i	i	i	.	.	.	.	.	.	.
Cc1cccc(N2CCN(C(=O)COc3ccc4c(c3)CCC4)CC2)c1C	i	-10.3	i	i	6*	102.0*	0.462	99.7%*	109.0%*	i	i	i	KCNQ1 ephys val=i
O=C(Nc1ccccc1Cl)c1sccc1-c1ccccc1	i	-4.5	-9.66*	i	6*	+	0.349*	i	i	34.0%*	i	30.0%*
c1ccc(CC2CCN(C3=Nc4cccc5cccc3c45)CC2)cc1	i	-34.9	-9.01*	i	13*	150.0*	0.344*	121.3%*	135.0%*	36.0%*	35.0%*	38.0%*
COc1ccc(-c2cc(C)no2)cc1S(=O)(=O)N1CCOc2ccc(Cl)cc21	i	-4.8	i	i	i	.	.	.	.	.	.	.
Nc1nc(=O)n(C2CC(O)C(CO)O2)cc1F (configuration not stated)	.	.	.	i	.	.	.	.	.	.	.	.
